Data: PMC3082000 (Bioorganic & medicinal chemistry letters, 2010)
pEC50: −log10 of the molar value.

Tests used:
[1] = solubility; type: physicochemical
[2] = molecular target: T1, M1 (Rattus norvegicus, UniProt P08482); assay: real-time cell-based calcium-mobilization assay, M1 PAM
T1 sequence (P08482 1-460): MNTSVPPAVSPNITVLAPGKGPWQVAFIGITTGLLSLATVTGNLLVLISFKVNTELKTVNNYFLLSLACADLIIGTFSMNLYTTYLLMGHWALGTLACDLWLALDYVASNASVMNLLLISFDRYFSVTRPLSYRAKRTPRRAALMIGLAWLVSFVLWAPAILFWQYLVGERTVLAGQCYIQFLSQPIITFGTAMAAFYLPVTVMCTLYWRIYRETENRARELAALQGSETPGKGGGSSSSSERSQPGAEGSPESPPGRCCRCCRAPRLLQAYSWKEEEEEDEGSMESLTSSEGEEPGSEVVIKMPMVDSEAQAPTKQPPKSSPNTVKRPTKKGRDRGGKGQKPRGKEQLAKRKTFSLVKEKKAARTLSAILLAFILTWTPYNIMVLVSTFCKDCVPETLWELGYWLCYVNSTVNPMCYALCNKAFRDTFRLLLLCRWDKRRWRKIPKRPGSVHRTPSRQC

[3] = test system: M2-M5; assay: counter-screening against M2-M5; type: cell-based; conditions: read-out: M2-M5 EC50; selectivity counter-screen
[4] = test system: biogenic amines (D2, H-HT2B, etc…); assay: Lead Profile screen at Ricerca, radioligand binding
[5] = test system: M1-M5; assay: Lead Profile screen at Ricerca, orthosteric binding
[6] = test system: TREx293-hM1 cells; assay: APP processing: M1-stimulated APPsα release, Western blot; type: cell-based, human; conditions: for APPsα release, in combination with low dose CCh: 2 μM with 100 nM CCh
Procedure, shortened: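 Stable human M1-overexpressing TREx293 cells, plated 2 days before use, were pretreated 15 min with 2 μM test compound or DMSO. Carbachol (100 nM or 10 μM) was then added, and medium was conditioned 1 h at 37°C. Endogenous APPsα in conditioned medium was detected by Western blot.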

[7] = cited from earlier work
[8] = molecular target: T1, M1; conditions: cited from earlier work

Cc1cc(NC(=O)CS(=O)(=O)c2cn(Cc3cccc(Br)c3)c3ccccc23)no1 [13g]
solubility [1]: poor

CCC(C)n1cc(-c2cccc(Cn3cc(S(=O)(=O)CC(=O)Nc4cc(C)on4)c4ccccc43)c2)cn1 (stereo not drawn) [14c]
M1 EC50 ([2]; average of at least three independent determinations): inactive

Cc1cc(NC(=O)CS(=O)(=O)c2cn(Cc3cccc(-c4cn[nH]c4)c3)c3cc(F)cc(F)c23)no1 [15e]
pEC50 [3]: < 4.52

Cc1cc(NC(=O)CS(=O)(=O)c2cn(Cc3cc(Br)ccc3F)c3ccccc23)no1 [15j, 2-((1-(5-bromo-2-fluorobenzyl)-1H-indol-3-yl)sulfonyl)-N-(5-methylisoxazol-3-yl)acetamide]
selectivity versus the biogenic amines [4]: selective
pEC50 [3]: < 4.52
orthosteric binding at M1-M5 [5]: no orthosteric binding
improvement in potency ([2]; relative to the non-fluorinated bromine analog): ~3 fold
APPsα release, in combination with low dose CCh ([6]; TREx293-hM1 cells, listed as ML169): potentiates the CCh-mediated non-amyloidogenic APPsα release to the same degree as 10 μM CCh
APPsα release, in combination with low dose CCh ([6]; TREx293-hM1 cells, listed as VU04505652): potentiates the CCh-mediated non-amyloidogenic APPsα release
APPsα release, compound alone ([6]; 2 μM, TREx293-hM1 cells): no effect

C[N+](C)(C)CCOC(N)=O [carbachol, reference compound]
soluble APP (APPsα) ([6]; 100 nM): modest increase
soluble APP (APPsα) ([6]; 10 μM): significant increase

Cn1cc(-c2ccc(CN3C(=O)C(=O)c4ccccc43)c(F)c2)cn1 [compound 3]
brainAUC/plasmaAUC [7]: ~0.1
efficacy (% ACh Max) [8]: 60 % ACh Max

Cc1cc(NC(=O)CS(=O)(=O)c2cn(Cc3ccccc3Cl)c3ccccc23)no1 [compound 7]
pEC50 [3]: < 4.52
